Values after ≈ are worked out from the molar mass of the structure shown.
Experiments:
[1] = Cytotoxicity against mouse EAC cells in hypoxic condition assessed as cell viability at 10 ug/ml after 2 hrs by trypan blue exclusion assay; format: functional; details: Ehrlich, read-out: Activity
Summary of the method: (§1)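 EAC cells aspirated from ascitic fluid of pre-inoculated female Swiss albino mice, suspended at 2.5×10⁶ cells/ml. Compounds freshly diluted in DMSO, 0.1 ml added per tube. Parallel aerobic and anaerobic tube sets; anaerobic tubes gassed with N₂ throughout. Incubation 2 h, then centrifugation. Trypan blue exclusion with haemocytometer counts; % viability = unstained cells/total cells × 100. DMSO-only negative control.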

[2] = Cytotoxicity against mouse EAC cells in aerobic condition assessed as cell viability at 5 ug/ml after 2 hrs by trypan blue exclusion assay; format: functional; details: Ehrlich, read-out: Activity; summary of the method: as §1
[3] = Ratio of IC50 for mouse EAC cells in aerobic condition to IC50 for mouse EAC cells in hypoxic condition
[4] = tested on: Ehrlich; experiment: Cytotoxicity against mouse EAC cells in hypoxic condition assessed as concentration required for 1% cell survival
[5] = Cytotoxicity against mouse EAC cells in aerobic condition assessed as cell viability at 1 ug/ml after 2 hrs by trypan blue exclusion assay; format: functional; details: Ehrlich, read-out: Activity; summary of the method: as §1
[6] = Cytotoxicity against mouse EAC cells in aerobic condition assessed as cell viability at 100 ug/ml after 2 hrs by trypan blue exclusion assay; format: functional; details: Ehrlich, read-out: Activity; summary of the method: as §1
[7] = Cytotoxicity against mouse EAC cells in hypoxic condition assessed as cell viability at 100 ug/ml after 2 hrs by trypan blue exclusion assay; format: functional; details: Ehrlich, read-out: Activity; summary of the method: as §1
[8] = Cytotoxicity against mouse EAC cells in aerobic condition assessed as cell viability at 50 ug/ml after 2 hrs by trypan blue exclusion assay; format: functional; details: Ehrlich, read-out: Activity; summary of the method: as §1
[9] = Cytotoxicity against mouse EAC cells in hypoxic condition assessed as cell viability at 50 ug/ml after 2 hrs by trypan blue exclusion assay; format: functional; details: Ehrlich, read-out: Activity; summary of the method: as §1
[10] = Cytotoxicity against mouse EAC cells in hypoxic condition assessed as cell viability at 1 ug/ml after 2 hrs by trypan blue exclusion assay; format: functional; details: Ehrlich, read-out: Activity; summary of the method: as §1
[11] = tested on: U-251; experiment: Growth inhibition of human U251 cells after 48 hrs by SRB assay; format: functional, cell-based; details: U-251, 48 h
Summary of the method: (§2)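 Cells plated at 10⁴ per well and allowed 24 h to attach. Compounds dissolved in DMSO were added at 0.1, 2.5, 5 and 10 µg/ml and incubated 48 h at 37 °C under 5% CO₂. Cells were then fixed, washed and stained with sulforhodamine B, and colour intensity was read on an ELISA reader.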

[12] = Cytotoxicity against mouse EAC cells in aerobic condition assessed as cell viability at 10 ug/ml after 2 hrs by trypan blue exclusion assay; format: functional; details: Ehrlich, read-out: Activity; summary of the method: as §1
[13] = Cytotoxicity against mouse EAC cells in hypoxic condition by trypan blue exclusion assay; format: functional, cell-based; details: Ehrlich
Summary of the method: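 EAC suspension (2.5×10⁶ cells/ml, from ascitic fluid of pre-inoculated female Swiss albino mice) exposed 2 h to DMSO-dissolved compounds over 1–100 µg/ml, in air or under continuous N₂. Viability by trypan blue exclusion, haemocytometer counts. IC50 taken as the concentration causing 50% mortality in net cell numbers.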

[14] = Cytotoxicity against mouse EAC cells in aerobic condition by trypan blue exclusion assay; format: functional, cell-based; details: Ehrlich; summary of the method: as §1
[15] = Cytotoxicity against mouse EAC cells in hypoxic condition assessed as cell viability at 25 ug/ml after 2 hrs by trypan blue exclusion assay; format: functional; details: Ehrlich, read-out: Activity; summary of the method: as §1
[16] = tested on: HepG2; experiment: Growth inhibition of human HepG2 cells after 48 hrs by SRB assay; format: functional, cell-based; details: HepG2, 48 h; summary of the method: as §2
[17] = Cytotoxicity against mouse EAC cells in hypoxic condition assessed as cell viability at 5 ug/ml after 2 hrs by trypan blue exclusion assay; format: functional; details: Ehrlich, read-out: Activity; summary of the method: as §1
[18] = Cytotoxicity against mouse EAC cells in aerobic condition assessed as cell viability at 25 ug/ml after 2 hrs by trypan blue exclusion assay; format: functional; details: Ehrlich, read-out: Activity; summary of the method: as §1

| Compound | viability at 10 µg/mL [1] [%] | viability at 5 µg/mL [2] [%] | HCR (IC50 air/IC50 hypoxia ratio) [3] | Potency [4] [µg/mL] | viability at 1 µg/mL [5] [%] | viability at 100 µg/mL [6] [%] | viability at 100 µg/mL [7] [%] | viability at 50 µg/mL [8] [%] | viability at 50 µg/mL [9] [%] | viability at 1 µg/mL [10] [%] | IC50 [11] [µg/mL] | viability at 10 µg/mL [12] [%] | IC50 [13] [µg/mL] | IC50 [14] [µg/mL] | viability at 25 µg/mL [15] [%] | IC50 [16] [µg/mL] | viability at 5 µg/mL [17] [%] | viability at 25 µg/mL [18] [%] |
| --- | --- | --- | --- | --- | --- | --- | --- | --- | --- | --- | --- | --- | --- | --- | --- | --- | --- | --- |
| CCOc1ccc(/N=C/c2c(-c3ccccc3)[n+]([O-])c3ccc(OC)cc3[n+]2[O-])cc1 | 92.9 | 99 | > 1.4 | > 100 | 99.3 | 84.1 | 30.5 | 91.1 | 64.9 | 99.3 | > 10 | 95.4 | 70 (≈ 168 µM) | > 100 | 84.4 | 0.77 (≈ 1.85 µM) | 97 | 92.3 |
| CCOc1ccc(NCc2nc3cc(OC)ccc3[n+]([O-])c2-c2ccccc2)cc1 | 98 | 98.6 | > 1 | > 100 | 100 | 85 | 80.7 | 93.3 | 87 | 100 | > 10 | 96.3 | > 100 | > 100 | 95 | 4.95 (≈ 12.3 µM) | 99 | 97.6 |
| COc1ccc(NC(=O)Nc2c(C)[n+]([O-])c3ccc(OC)cc3[n+]2[O-])cc1 |  |  |  |  |  |  |  |  |  |  | > 10 |  |  |  |  | 6 (≈ 16.2 µM) |  |  |
| Cc1c(NC(=O)OC(C)C)[n+]([O-])c2cc(Cl)ccc2[n+]1[O-] | 97.3 | 98.8 |  |  | 100 | 92 | 90.6 | 96.4 | 96.3 | 100 | > 10 | 98.3 |  |  | 96 | > 10 | 98.3 | 97 |
| COc1ccc2c(c1)[n+]([O-])c(NC(=O)OC(C)C)c(C)[n+]2[O-] | 90.4 | 99 | > 1 | > 100 | 100 | 87.7 | 63.2 | 92.6 | 76.2 | 94.8 | > 10 | 99 | > 100 | > 100 | 82.3 | 6 (≈ 19.5 µM) | 91.9 | 97 |
| Cc1c(C(=O)N=[N+]=[N-])[n+]([O-])c2cc(Cl)ccc2[n+]1[O-] | 88.3 | 98 | > 1 | > 100 | 100 | 81.8 | 59.1 | 91.2 | 70.3 | 99.3 |  | 98 | > 100 | > 100 | 84.2 |  | 92.6 | 98 |
| COc1ccc(NC(=O)Nc2c(C)[n+]([O-])c3ccc(Cl)cc3[n+]2[O-])cc1 | 50.2 | 98 | 10 | > 100 | 99.6 | 54.6 | 5.3 | 73.3 | 10.3 | 86.7 | > 10 | 83 | 10 (≈ 26.7 µM) | 100 (≈ 267 µM) | 24.2 | 0.5 (≈ 1.33 µM) | 73.3 | 79.2 |
| COc1ccc2c(c1)[n+]([O-])c(C(=O)N=[N+]=[N-])c(C)[n+]2[O-] | 58.3 | 99 | > 8 | 90 (≈ 327 µM) | 94.5 | 56 | 1.3 | 77.9 | 6.2 | 94.5 | > 10 | 83.9 | 12.5 (≈ 45.4 µM) | > 100 | 11.3 | 3.61 (≈ 13.1 µM) | 81.1 | 80.7 |
| N#Cc1c(N)[n+]([O-])c2ccc(Cl)cc2[n+]1[O-] | 71.3 | 98.8 | > 7.4 | > 100 | 100 | 94 | 5 | 94.3 | 43.5 | 94 |  | 97.3 | 13.5 (≈ 57.1 µM) | > 100 | 65.1 |  | 87.8 | 95 |
| Nc1n[n+]([O-])c2ccccc2[n+]1[O-] [TIRAPAZAMINE] |  |  |  |  |  |  |  |  |  |  | 71.2 (≈ 400 µM) |  |  |  |  | 56.6 (≈ 318 µM) |  |  |

From ChEMBL document CHEMBL1177836, “New quinoxaline 1, 4-di-N-oxides: anticancer and hypoxia-selective therapeutic agents” (Eur J Med Chem, 2010)
